The text below walks through data of ChEMBL document CHEMBL1138199, “Identification of compounds with anti-West Nile Virus activity” (J Med Chem, 2006).

A value given as a limit tells only on which side of the number the result lay.

Test system in the first data set: not listed separately
Put plainly: Therapeutic index (CC50/EC50) in Vero cells. It counts as cell-based. The following applies: monkey, read-out: Ratio CC50/EC50. The procedure, abridged:
(§1)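 TI computed as CC50/EC50, using MTT CC50 and replicon EC50 in BHK-21 cells, or MTT CC50 and Rluc-FL-WNV EC50 in Vero cells.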
In the case of `O=C(c1cccc2c(NC3CCN(Cc4ccccc4)CC3)c3ccccc3nc12)N1CCOCC1`, the selectivity ratio was less than 3.

Test system in the next data set: not listed separately
As to the kind of experiment: Therapeutic index (CC50/EC50) in BHK21 cells. It counts as cell-based, BHK-21. The following applies: hamster, read-out: Ratio CC50/EC50. The procedure, abridged:
as §1
`CC(C)(C)C(=O)N1N=C(C(C)(C)C)CC1c1ccc(Cl)cc1` (centres undefined): the selectivity ratio worked out at 2.2.
The same measure, in the same setting: the result for `O=C(Cc1ccc(Cl)cc1)N1N=C(c2ccco2)CC1c1ccc(Br)cc1` (centres undefined) reads greater than 15.
The same measure, in the same setting: the result for `CC(C)(C)C1=NN(C(=O)c2ccccc2)C(c2ccc(Cl)cc2)C1` (centres undefined) reads 1.1; that for `O=C(c1ccccc1)N1N=C(c2ccccc2)CC1c1ccc(Cl)cc1` (centres undefined), 12.5.
Same read-out and setting: the value for `O=C(Cc1ccc(Cl)cc1)N1N=C(c2cccs2)CC1c1ccc(Cl)cc1` (centres undefined) was greater than 16; that for `O=C(c1ccccc1)N1N=C(c2cccs2)CC1c1ccc([N+](=O)[O-])cc1` (centres undefined) was greater than 1.5.
For `CC(C)(C)C(=O)N1N=C(c2cccs2)CC1c1ccc(Cl)cc1` (centres undefined), the selectivity ratio was found to be 1.5.
Turning to `O=C(c1ccccc1)N1N=C(c2cccs2)CC1c1ccc(F)cc1` (centres undefined), the selectivity ratio stood at 1.7.
Still for that read-out and setting: the result for `COc1ccc(C2CC(c3cccs3)=NN2C(=O)Cc2ccc(Cl)cc2)cc1` (centres undefined) reads greater than 10; that for `O=C(c1ccc([N+](=O)[O-])cc1)N1N=C(c2cccs2)CC1c1ccc(Cl)cc1` (centres undefined), greater than 1.3; that for `O=C(Cc1ccccc1)N1N=C(c2cccs2)CC1c1ccc(Cl)cc1` (centres undefined), 3.3.
On the same count and under the same terms, the result for `O=C(c1ccccc1)N1N=C(c2cccs2)CC1c1ccc(Br)cc1` (centres undefined) reads greater than 12; that for `COc1ccc(C2CC(c3cccs3)=NN2C(=O)c2ccccc2)cc1` (centres undefined), greater than 4.8.
Still for that read-out and setting: the value for `O=C(Cc1ccc(Cl)cc1)N1N=C(c2cccs2)CC1c1ccc(Br)cc1` (centres undefined) was greater than 16; that for `O=C(c1ccccc1)N1N=C(c2ccc(Br)s2)CC1c1ccc(Cl)cc1` (centres undefined) was greater than 18; that for `O=C(c1cccc2c(NC3CCN(Cc4ccccc4)CC3)c3ccccc3nc12)N1CCOCC1` was 15.

The subject of a further data set is West Nile virus. Put plainly: Inhibition of Rluc-FL-WNV replicon in Vero cells. The format is functional, organism-based.
Conditions: not given
The procedure, abridged: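 Vero cells infected with full-length WNV carrying Renilla luciferase reporter (Rluc-FL-WNV), covering entry, replication and assembly; inhibition read as suppression of luciferase signal. Compounds first screened at 30 µM in 1% DMSO final, then EC50 (µM) determined.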
Broadly, the EC50 is the concentration that produces a half-maximal response. Lower therefore signals an effect from little substance. Consider `O=C(c1ccccc1)N1N=C(c2cccs2)CC1c1ccc(Br)cc1` (centres undefined), for which the EC50 was greater than 30 µM.
Regarding `COc1ccc(C2CC(c3cccs3)=NN2C(=O)c2ccccc2)cc1` (centres undefined), the concentration giving a half-maximal response (EC50) was greater than 30 µM.
Still for that read-out and setting: the result for `O=C(c1cccc2c(NC3CCN(Cc4ccccc4)CC3)c3ccccc3nc12)N1CCOCC1` reads greater than 30 µM.

Another data set relates to BHK-21. Put plainly: Inhibition of West Nile virus VLP replicon in BHK21 cell line. The format is functional, cell-based. The following applies: Mesocricetus auratus. The procedure, abridged:
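Naive BHK-21 cells infected with virus-like particles, made by expressing WNV structural proteins in cells carrying the Rluc-Neo-Rep replicon, which package replicon RNA. This captures entry and replication but not assembly. Inhibition is read as suppression of Renilla luciferase signal. Compounds were given in 1% DMSO final, and EC50 is in µM.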
On the technique in general: In antiviral work, replicon cells carry a viral genome segment that copies itself.
For the compound `O=C(c1cccc2c(NC3CCN(Cc4ccccc4)CC3)c3ccccc3nc12)N1CCOCC1`, the midpoint of the response, the EC50, lay at 20 µM.

In another data set the test system is West Nile virus. Put plainly: Inhibition of West Nile viral Rluc-Neo-Rep in BHK21 cell line. The following applies: BHK-21. It counts as functional, organism-based. The procedure, abridged: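 BHK-21 cell line stably carrying Rluc-Neo-Rep replicon; inhibition read as suppression of Renilla luciferase signal. Initial screen at 30 µM, 1% DMSO final; EC50 (µM) then determined.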
As to `CC(C)(C)C(=O)N1N=C(C(C)(C)C)CC1c1ccc(Cl)cc1` (centres undefined), a half-maximal effect (EC50) was put at 27 µM.
`O=C(Cc1ccc(Cl)cc1)N1N=C(c2ccco2)CC1c1ccc(Br)cc1` (centres undefined) came in with an EC50 of 20 µM. The EC50 values of the last two compounds are within 1.5-fold of each other.
On to `CC(C)(C)C1=NN(C(=O)c2ccccc2)C(c2ccc(Cl)cc2)C1` (centres undefined), for which a half-maximal response (EC50) required 57 µM.
Same read-out and setting: the result for `O=C(c1ccccc1)N1N=C(c2ccccc2)CC1c1ccc(Cl)cc1` (centres undefined) reads 20 µM; that for `O=C(Cc1ccc(Cl)cc1)N1N=C(c2cccs2)CC1c1ccc(Cl)cc1` (centres undefined), 19 µM; that for `O=C(c1ccccc1)N1N=C(c2cccs2)CC1c1ccc([N+](=O)[O-])cc1` (centres undefined), 200 µM.
Consider `CC(C)(C)C(=O)N1N=C(c2cccs2)CC1c1ccc(Cl)cc1` (centres undefined), for which the response was half-maximal at 60 µM (EC50).
Still for that read-out and setting: the result for `O=C(c1ccccc1)N1N=C(c2cccs2)CC1c1ccc(F)cc1` (centres undefined) reads 59 µM; that for `COc1ccc(C2CC(c3cccs3)=NN2C(=O)Cc2ccc(Cl)cc2)cc1` (centres undefined), 30 µM.
`O=C(c1ccc([N+](=O)[O-])cc1)N1N=C(c2cccs2)CC1c1ccc(Cl)cc1` (centres undefined) showed an EC50 of 225 µM.
The same measure, in the same setting: the value for `O=C(Cc1ccccc1)N1N=C(c2cccs2)CC1c1ccc(Cl)cc1` (centres undefined) was 20 µM.
Same read-out and setting: the result for `O=C(c1ccccc1)N1N=C(c2cccs2)CC1c1ccc(Br)cc1` (centres undefined) reads 25 µM; that for `COc1ccc(C2CC(c3cccs3)=NN2C(=O)c2ccccc2)cc1` (centres undefined), 63 µM.
Still for that read-out and setting: the value for `O=C(Cc1ccc(Cl)cc1)N1N=C(c2cccs2)CC1c1ccc(Br)cc1` (centres undefined) was 19 µM.
`O=C(c1ccccc1)N1N=C(c2ccc(Br)s2)CC1c1ccc(Cl)cc1` (centres undefined) registered an EC50 of 17 µM.
Same read-out and setting: the result for `O=C(c1cccc2c(NC3CCN(Cc4ccccc4)CC3)c3ccccc3nc12)N1CCOCC1` reads 20 µM.

The subject of another data set is BHK-21. Put plainly: Cytotoxicity against BHK21 cell line by MTT assay. The following applies: Mesocricetus auratus. It counts as functional. The procedure, abridged:
(§2)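 MTT cytotoxicity assay run in BHK-21 and Vero cells on compounds giving >50% Rluc inhibition in the primary screens; CC50 reported in µM.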
A general note: Formazan colour is commonly taken as a measure of viable cells.
As a reminder, the CC50 is the concentration at which the toxic effect on the cells reaches its halfway point. A high value points to lower toxicity to the cells. As to `CC(C)(C)C(=O)N1N=C(C(C)(C)C)CC1c1ccc(Cl)cc1` (centres undefined), the CC50 was found to be 60 µM. That is a double-digit micromolar value.
Still for that read-out and setting: the result for `O=C(Cc1ccc(Cl)cc1)N1N=C(c2ccco2)CC1c1ccc(Br)cc1` (centres undefined) reads greater than 300 µM.
Still for that read-out and setting: the result for `CC(C)(C)C1=NN(C(=O)c2ccccc2)C(c2ccc(Cl)cc2)C1` (centres undefined) reads 65 µM; that for `O=C(c1ccccc1)N1N=C(c2ccccc2)CC1c1ccc(Cl)cc1` (centres undefined), 250 µM; that for `O=C(Cc1ccc(Cl)cc1)N1N=C(c2cccs2)CC1c1ccc(Cl)cc1` (centres undefined), greater than 300 µM.
The same measure, in the same setting: the value for `O=C(c1ccccc1)N1N=C(c2cccs2)CC1c1ccc([N+](=O)[O-])cc1` (centres undefined) was greater than 300 µM; that for `CC(C)(C)C(=O)N1N=C(c2cccs2)CC1c1ccc(Cl)cc1` (centres undefined) was 90 µM.
`O=C(c1ccccc1)N1N=C(c2cccs2)CC1c1ccc(F)cc1` (centres undefined) had a CC50 of 100 µM.
Still for that read-out and setting: the result for `COc1ccc(C2CC(c3cccs3)=NN2C(=O)Cc2ccc(Cl)cc2)cc1` (centres undefined) reads greater than 300 µM.
Same read-out and setting: the result for `O=C(c1ccc([N+](=O)[O-])cc1)N1N=C(c2cccs2)CC1c1ccc(Cl)cc1` (centres undefined) reads greater than 300 µM; that for `O=C(Cc1ccccc1)N1N=C(c2cccs2)CC1c1ccc(Cl)cc1` (centres undefined), 65 µM; that for `O=C(c1ccccc1)N1N=C(c2cccs2)CC1c1ccc(Br)cc1` (centres undefined), greater than 300 µM.
The compound `COc1ccc(C2CC(c3cccs3)=NN2C(=O)c2ccccc2)cc1` (centres undefined) displayed a 50% cytotoxic concentration (CC50) greater than 300 µM.
`O=C(Cc1ccc(Cl)cc1)N1N=C(c2cccs2)CC1c1ccc(Br)cc1` (centres undefined) displayed a CC50 greater than 300 µM.
`O=C(c1ccccc1)N1N=C(c2ccc(Br)s2)CC1c1ccc(Cl)cc1` (centres undefined) registered a CC50 greater than 300 µM.
On the same count and under the same terms, the value for `O=C(c1cccc2c(NC3CCN(Cc4ccccc4)CC3)c3ccccc3nc12)N1CCOCC1` was 300 µM.

The next data set concerns Vero. Put plainly: Cytotoxicity against Vero cells by MTT assay. The format is functional. The settings on record: Chlorocebus sabaeus. The procedure, abridged:
as §2
Consider `O=C(c1cccc2c(NC3CCN(Cc4ccccc4)CC3)c3ccccc3nc12)N1CCOCC1`, for which half-maximal cytotoxicity (CC50) was put at 90 µM.
